Measurements taken from ChEMBL document CHEMBL1157367, “Systematic comparison of the population pharmacokinetics and pharmacodynamics of piperacillin in cystic fibrosis patients and healthy volunteers” (Antimicrob Agents Chemother, 2007).

Experiments:
Assay type in all cases: ADME, organism-based
[1] = Peak drug level in healthy human at 4 g, iv; conditions: in vivo, read-out: Drug uptake
How it was run: (§1)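 Single 5-min IV infusion of 4 g piperacillin. Forearm-vein blood drawn from the arm opposite the infusion line pre-dose, at end of infusion, and 5 min to 24 h afterwards. Plasma iced, frozen at –70°C, acetonitrile-deproteinized with mezlocillin internal standard. Reversed-phase HPLC, UV 220 nm, linear 0.200–150 mg/liter. Unscaled parameters by noncompartmental analysis.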

[2] = Terminal half life in healthy human at 4 g, iv; conditions: in vivo; how it was run: as §1
[3] = Clearance in healthy human with lean body mass of 53 kg at 4 g, iv; conditions: in vivo
How it was run: (§2)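 4 g piperacillin as a single 5-min IV infusion. Serial plasma sampled to 24 h and assayed by reversed-phase HPLC-UV (220 nm, mezlocillin internal standard, LOQ 0.200 mg/liter). Population PK model fitted in NONMEM with body size described by lean body mass and a CF-specific scale factor. Combined additive plus proportional residual error.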

[4] = Mean residence time in cystic fibrosis patient at 4 g, iv; conditions: human, in vivo; how it was run: as §1
[5] = Mean residence time in healthy human at 4 g, iv; conditions: in vivo; how it was run: as §1
[6] = Volume of distribution at steady state in healthy human with lean body mass of 53 kg at 4 g, iv; conditions: in vivo, read-out: Vdss; how it was run: as §2
[7] = Volume of distribution at steady state in cystic fibrosis patient at 4 g, iv; conditions: human, in vivo, read-out: Vdss; how it was run: as §1
[8] = Total clearance in cystic fibrosis patient at 4 g, iv; conditions: human, in vivo; how it was run: as §1
[9] = tested on: Homo sapiens; assay: Peripheral volume of distribution in cystic fibrosis patient with lean body mass of 53 kg at 4 g, iv; conditions: in vivo; how it was run: as §2
[10] = Terminal half life in cystic fibrosis patient at 4 g, iv; conditions: human, in vivo; how it was run: as §1
[11] = Volume of distribution at steady state in healthy human at 4 g, iv; conditions: in vivo, read-out: Vdss; how it was run: as §1
[12] = Peak drug level in cystic fibrosis patient at 4 g, iv; conditions: human, in vivo, read-out: Drug uptake; how it was run: as §1
[13] = Volume of distribution at steady state in cystic fibrosis patient with lean body mass of 53 kg at 4 g, iv; conditions: human, in vivo, read-out: Vdss; how it was run: as §2
[14] = Total clearance in healthy human at 4 g, iv; conditions: in vivo; how it was run: as §1
[15] = Clearance in cystic fibrosis patient with lean body mass of 53 kg at 4 g, iv; conditions: human, in vivo; how it was run: as §2

Cmax [1]: 446 µg/mL | half-life [2]: 63 min | clearance [3]: 188 mL/min | MRT [4]: 51 min | MRT [5]: 61.2 min | Vd [6]: 10.4 L | Vd [7]: 8.13 L | clearance [8]: 146 mL/min | Vp/F [9]: 3.12 L | half-life [10]: 41.4 min | Vd [11]: 11.8 L | Cmax [12]: 767 µg/mL | Vd [13]: 9.61 L | clearance [14]: 195 mL/min | clearance [15]: 188 mL/min
Compound: CCN1CCN(C(=O)N[C@@H](C(=O)N[C@@H]2C(=O)N3[C@@H]2SC(C)(C)[C@@H]3C(=O)O)c2ccccc2)C(=O)C1=O [PIPERACILLIN]
